FGF22 binding: FGF22 (human) thermal shift binding; Q9HCT0; recombinant FGF22 thermal shift, SYPRO orange fluorescence; percent of sucrose octasulfate shift, DMSO zero; activity (Tm shift, normalised), % at 9.99 µM; 340,000 tested, 1.5% active; AID 651658;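 active = mean Tm shift, scaled 0 neutral to 100 positive control, at about 1.3% or above, every replicate too, limit read from the data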
FN deposit inh: fibronectin deposition inhibition. AID 743247. 350,000 tested, 0.086% active. inhibition, % at 12.6 µM. AH1F fibroblasts, Alexa488-fibronectin deposition fluorescence, overnight;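 active = mean inhibition across replicates of 30% or more, regardless of how many single replicates reach that level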;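 note: positive control wells lacked labelled fibronectin entirely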
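Assay system: AH1F fibroblasts assembling fluorescent fibronectin matrix; Amount: 10000 AH1F cells per well; Buffer or medium: DMEM, 2% serum; Probe or stimulus: Alexa488-fibronectin, 24 nM final in well; Doses: single compound dose, delivered by pin transfer; Incubation: 1 h adhesion, overnight exposure; Measured by: fluorescence 485/525 nm; Read-out: fibronectin deposition inhibition.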
E-sel inducer: E-selectin induction on HUVECs; activation, % at 7.58 µM; AID 686992; P16581; 260,000 tested, 0.37% active; HUVEC E-selectin immunofluorescence imaging; normalized: neutral wells 0, TNF-alpha wells 100;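 active = mean E-selectin-positive cell signal at least 10% of the positive control, reached in at least 60% of replicates, without over 20% cell loss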
Target sequence (P16581 whole entry, looked up): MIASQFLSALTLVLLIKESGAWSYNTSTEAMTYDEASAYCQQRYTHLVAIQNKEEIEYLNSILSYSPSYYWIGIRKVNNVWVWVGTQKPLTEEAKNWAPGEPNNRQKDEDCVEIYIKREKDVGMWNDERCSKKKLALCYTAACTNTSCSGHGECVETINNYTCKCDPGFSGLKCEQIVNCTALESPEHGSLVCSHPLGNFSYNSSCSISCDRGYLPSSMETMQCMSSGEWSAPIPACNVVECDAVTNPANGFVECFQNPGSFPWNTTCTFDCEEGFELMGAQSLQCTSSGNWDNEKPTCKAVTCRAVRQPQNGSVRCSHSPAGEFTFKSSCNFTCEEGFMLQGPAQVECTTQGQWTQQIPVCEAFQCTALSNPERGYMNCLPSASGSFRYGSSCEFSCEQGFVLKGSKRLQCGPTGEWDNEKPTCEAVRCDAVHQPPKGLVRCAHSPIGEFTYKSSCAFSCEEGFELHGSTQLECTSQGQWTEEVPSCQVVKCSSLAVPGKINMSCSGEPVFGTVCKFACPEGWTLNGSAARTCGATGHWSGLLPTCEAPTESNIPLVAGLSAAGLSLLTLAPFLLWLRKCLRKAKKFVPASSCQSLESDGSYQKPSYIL
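Read-out: % PE-positive cells | Test system: HUVEC | Doses: One compound dose added by pin transfer | Buffer or medium: EGM-2 over gelatin coat | Signal: Immunofluorescence imaging | Benchmarks: TNF-alpha, DMSO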
rRNA inh HTS: selective bacterial rRNA inhibition in E. coli. E. coli WT GFP vs humanized-ribosome RFP mutants, fluorescence, 24 h; active compounds read low; DMSO median 0, no signal -100. GFP signal change (wild-type ribosome), % (no concentration beside the values). 350,000 tested, 1.6% active;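 active = significant combined selectivity score with lowered wild-type GFP, culture density cut under 30%, mutant RFP and density less affected; inactive = any of these conditions unmet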
C2C12 statin: protects C2C12 myotubes from simvastatin toxicity | ATP luminescence, 48 h; scaled: DMSO 0, geranylgeraniol control 100 | rescue of ATP level, % at 7.49 µM | 330,000 tested, 0.78% active | AID 602340;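 active = mean ATP rescue above about 67%, or every replicate alone reaching that limit, limit read from the data, passing the limit was not always enough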;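 note: myotubes were challenged with 10 µM simvastatin during compound exposure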
SIRT5 block: blocks human SIRT5 desuccinylation of peptide; Purified SirT5, succinyl-peptide AMC, trypsin-coupled fluorescence; inhibition, % at 15 µM; 330,000 tested, 1.1% active; in the data active = inhibition above about 15%
* = called active by the depositor; . = no result shown. Hits are enriched below; roughly 4% of the tested compounds scored in any of these assays.

SMILES	FGF22 binding	FN deposit inh	E-sel inducer	rRNA inh HTS	C2C12 statin	SIRT5 block
C[C@H]1CN([C@@H](C)CO)C(=O)c2cc(/C=C/c3ccccc3)cnc2O[C@@H]1CN(C)C(=O)c1ccc2c(c1)OCO2	0.2	.	-0.1	-11.7	35.8	-7.0
CCC(=O)N1[C@H](C(=O)OC)[C@@H](CO)[C@@H]2Cn3c(ccc(/C=C/c4ccccc4)c3=O)[C@@H]21	0.0	.	0.4	-3.0	43.2	-73.9
COc1ccccc1CNC(=O)C[C@@H]1CC[C@@H](NC(C)=O)[C@@H](CO)O1	0.1	9.8	-0.2	1.4	-3.5	-2.6
N#Cc1cccc(C#N)c1Oc1ccc(S(=O)(=O)Nc2ccc(Cl)cc2)cc1	-0.2	4.6	0.0	-38.2*	.	-4.6
Nc1ccc(Cc2ccc(N)c(C(=O)O)c2)cc1C(=O)O	0.2	.	.	15.0	17.7	45.4*
Cc1noc(C)c1S(=O)(=O)N(C)C[C@@H]1OCCCC[C@H](C)Oc2ccc(NS(=O)(=O)c3cccs3)cc2C(=O)N([C@@H](C)CO)C[C@H]1C	-0.1	.	0.4	4.2	.	-0.9
COc1ccc(-c2nc(CN3CCCCC3c3nccn3C)c(C)o2)c(C)c1C (centres undefined)	0.9	0.6	-0.1	-33.5*	-1.2	2.6
Cc1ccc(NC(=O)CCl)cc1S(=O)(=O)N1CCCCCC1	-0.1	-0.9	.	-15.7*	.	3.5
C[C@H](CO)N1C[C@H](C)[C@H](CN(C)C(=O)Nc2ccc(F)cc2)Oc2ccc(NC(=O)C3CC3)cc2C1=O	-0.1	.	0.4	-0.6	4.0	0.0
COCC(=O)N1C[C@@H](C)[C@@H](OC)CN(C)C(=O)c2cc(NC(=O)Nc3cccc(F)c3)ccc2OC[C@H]1C	-0.1	6.6	-0.1	-1.7	-1.1	4.2
CCOC(=O)C(=CNc1ccc(C(F)(F)F)cc1)C(=O)OCC	0.2	-2.2	.	-22.8*	.	.
C[C@@H]1CCCCO[C@H](CN(C)Cc2ccc3c(c2)OCO3)[C@H](C)CN([C@@H](C)CO)C(=O)c2cc(NC(=O)Cc3ccccc3)ccc2O1	0.2	.	-0.2	-0.1	.	.
O=C(Nc1c(Cl)ccc2nsnc12)c1ccco1	43.8*	-0.6	.	14.2	0.9	2.4
Cc1ccc(S(=O)(=O)Nc2ccc3c(c2)C(=O)N([C@@H](C)CO)C[C@@H](C)[C@@H](CN(C)S(=O)(=O)c2ccc(Cl)cc2)O3)cc1	-0.9	.	-0.2	-2.6	.	19.8*
Cc1ccc(N(CC(=O)N2CCOCC2)S(C)(=O)=O)cc1Cl	0.1	-0.7	.	11.2	-3.9	15.6*
Cc1ccc(C)c(C(=O)COC(=O)c2n[nH]c3ccccc23)c1	0.4	-7.2	0.0	-55.7	.	.
Cc1ccc(OCCC(=O)OCC(=O)NCCc2ccccc2)cc1	0.4	3.0	.	-21.8*	.	2.8
COc1ccc2c3c([nH]c2c1)[C@H](CO)N(C(=O)C1CCCCC1)CC31CCN(C(=O)NC(C)C)CC1	-0.1	.	0.0	2.0	.	8.4
O=C(C[C@@H]1C=C[C@@H](NC(=O)Nc2ccc(C(F)(F)F)cc2)[C@@H](CO)O1)NCc1cc(F)cc(F)c1	-0.1	-4.3	0.9	-1.3	-0.2	-0.9
CN(C)c1ccc(C2C3C(=O)N(c4ccc(C(=O)O)cc4)C(=O)C3ON2c2ccccc2)cc1 (centres undefined)	.	-7.8	.	.	100.9*	.
Cc1ccc(/C=N/c2sc3c(c2C#N)CCCCC3)o1	.	.	.	.	11.7	.
NS(=O)(=O)c1ccc(N/C=C\C(=O)c2cccc3ccccc23)cc1	.	-4.3	2.5	.	.	.
COC(=O)[C@@]1(Cc2ccccc2)C=C[C@@H](C)N1C(C)=O	0.0	-4.4	-0.2	4.5	12.4	0.5
COc1cccc(/C=N/NC(=O)CCc2ccccc2)c1	0.1	.	.	-21.4*	1.3	-3.2
CCCn1nc(C(=O)N2CCN(c3ccccn3)CC2)c2ccccc2c1=O	44.1*	0.2	0.6	-7.8	-2.3	.
CN(C)c1ccc(/C=N/NC(=O)c2nnn(-c3nonc3N)c2CN(C)c2ccccc2)cc1	0.0	6.0	.	6.4	1.8	16.6*
COc1cc(OC)cc(N(C(=O)c2ccco2)C(C(=O)NC2CCCC2)c2ccc(N3CCOCC3)cc2)c1 (centres undefined)	-0.2	4.0	.	-2.7	-10.8	-0.2
CC(C)C(=O)Nc1ccc2c(c1)C(=O)N(C)[C@H]1CC[C@@H](CC(=O)Nc3ccccc3)O[C@@H]1CO2	-0.1	.	-0.1	1.0	3.9	0.7
CC(C)c1ccc(CNC(=O)CCc2ccccc2)cc1	0.0	.	.	-41.7	.	0.0
CCCNC(=O)C[C@@H]1CC[C@H]2[C@@H](COc3ccc(NC(=O)c4ccc(OC)cc4)cc3C(=O)N2C)O1	0.0	-18.2	-0.1	0.2	9.0	.

Source: PubChem (Broad Institute)
